Measured values as given in ChEMBL document CHEMBL1154034, “Piperazinyl-glutamate-pyridines as potent orally bioavailable P2Y12 antagonists for inhibition of platelet aggregation” (Bioorg Med Chem Lett, 2009).
pKi: −log10 of the molar value.

Assays:
P2Y purinoceptor 12 [1] = target: T1, P2Y purinoceptor 12 (Homo sapiens, UniProt Q9H244); test: Binding affinity to human recombinant P2Y12 receptor expressed in CHO cells; format: cell-based
[2] = Clearance in Sprague-Dawley rat at 2 mg/kg, iv and 5 mg/kg, po; format: ADME, organism-based; details: in vivo
Summary of the method: (§1)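 Male Sprague–Dawley rats, n = 2–4. Dosed by iv infusion at 2 mg/kg and orally at 5 mg/kg.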

[3] = Volume of distribution at steady state in Sprague-Dawley rat at 2 mg/kg, iv and 5 mg/kg, po; format: ADME, organism-based; details: in vivo, read-out: Vdss; summary of the method: as §1
[4] = Effective half life in Sprague-Dawley rat at 2 mg/kg, iv and 5 mg/kg, po; format: ADME, organism-based; details: in vivo; summary of the method: as §1
in vivo = details: Sprague-Dawley, rat, po, 5 mg/kg
[5] = Solubility of the compound; format: physicochemical
P2Y purinoceptor 12 [6] = target: T1, P2Y purinoceptor 12; test: Antagonist activity at human P2Y12 receptor assessed as inhibition of ADP-induced platelet-rich plasma aggregation by turbidimetric method; format: functional, cell-free
[7] = Drug concentration in rat bile at 2 mg/kg, iv after 4 hrs; format: ADME, organism-based; design: dose 2 mg/kg, route intravenous; details: read-out: Drug uptake
Summary of the method: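 Rats dosed at 2 mg/kg iv; bile collected over 4 h and the fraction of dose recovered determined.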

Rattus norvegicus = test: Antithrombotic activity in po dosed rat arterial thrombosis model assessed as inhibition of ferric chloride-induced thrombus formation; format: functional, organism-based
[8] = tested on: Salmonella enterica subsp. enterica; test: Toxicity in Salmonella Typhimurium by Ames test; format: organism-based; details: salmonella enterica subsp. enterica serovar typhimurium

T1 sequence (Q9H244 whole entry): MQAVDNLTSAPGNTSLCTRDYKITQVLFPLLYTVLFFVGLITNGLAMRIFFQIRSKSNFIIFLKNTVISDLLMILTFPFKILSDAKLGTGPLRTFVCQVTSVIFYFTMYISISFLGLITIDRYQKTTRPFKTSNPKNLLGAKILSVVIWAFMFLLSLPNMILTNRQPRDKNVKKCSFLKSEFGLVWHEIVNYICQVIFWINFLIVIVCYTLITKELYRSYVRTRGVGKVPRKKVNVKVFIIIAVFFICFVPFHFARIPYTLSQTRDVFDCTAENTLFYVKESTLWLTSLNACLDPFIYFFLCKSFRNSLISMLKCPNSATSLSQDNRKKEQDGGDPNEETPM

Row | Structure (SMILES) | pKi (P2Y purinoceptor 12 [1]) | clearance [2] [mL/min/kg] | Vd [3] [L/kg] | half-life [4] [min] | bioavailability (in vivo) [%] | solubility [5] | Kb (P2Y purinoceptor 12 [1]) [nM] | Kb (P2Y purinoceptor 12 [6]) [nM] | dose excreted at 4 h [7] [%] | Activity (Rattus norvegicus) | Activity [8]
1 | CCCCCOC(=O)N1CCN(C(=O)[C@H](CCC(=O)O)NC(=O)c2cc(N(C)CCS(C)(=O)=O)cc(-c3ccccc3)n2)CC1 | 7.82 | 69 | 1.3 | 12 | – | – | – | – | – | – | –
2 | CCCCOC(=O)N1CCN(C(=O)[C@H](CCC(=O)O)NC(=O)c2cc(OCCOC)cc(-c3ccccc3)n2)CC1 | 7.74 | 49 | 1.5 | 24 | 77 | – | – | – | – | – | –
3 | CCCCCOC(=O)N1CCN(C(=O)[C@H](CCC(=O)O)NC(=O)c2cc(N3CCC(CN)CC3)cc(-c3ccccc3)n2)CC1 | 8.15 | 70 | 2.6 | 24 | 0 | – | – | – | – | – | –
4 | CCCCCOC(=O)N1CCN(C(=O)[C@H](CCC(=O)O)NC(=O)c2cc(OC3CCNCC3)cc(-c3ccccc3)n2)CC1 | 8.42 | 133 | 3.1 | 18 | 1 | – | – | – | – | – | –
5 | CCCCCOC(=O)N1CCN(C(=O)[C@H](CCC(=O)O)NC(=O)c2cc(N3CCC(COC)CC3)cc(-c3ccccc3)n2)CC1 | 7.82 | 3 | 0.3 | 42 | – | Soluble | 8.5 | 300 | 70 | Dose-dependent effect | Non-toxic
6 | CCCCCCOC(=O)N1CCN(C(=O)[C@H](CCC(=O)O)NC(=O)c2cccc(-c3ccccc3)n2)CC1 | 7.37 | 29 | 1.7 | 42 | > 95 | – | – | – | – | – | –
7 | CCCCCOC(=O)N1CCN(C(=O)[C@H](CCC(=O)O)NC(=O)c2cccc(-c3ccccc3)n2)CC1 | 7.96 | 89 | 10.3 | 78 | 70 | – | – | – | – | – | –
8 | CCCCCCOC(=O)N1CCN(C(=O)[C@H](CCC(=O)O)NC(=O)c2cc(N3CCC(O)CC3)cc(-c3ccccc3)n2)CC1 | 7.62 | – | – | – | – | – | – | – | – | – | –
9 | CCOC(=O)N1CCN(C(=O)[C@H](CCC(=O)O)NC(=O)c2cc(OCCN)cc(-c3ccccc3)n2)CC1 | 6.48 | – | – | – | – | – | – | – | – | – | –
10 | CC(C)OC(=O)N1CCN(C(=O)[C@H](CCC(=O)O)NC(=O)c2cc(OCCO)cc(-c3ccccc3)n2)CC1 | 6.84 | – | – | – | – | – | – | – | – | – | –
11 | CCOC(=O)N1CCN(C(=O)[C@H](CCC(=O)O)NC(=O)c2cc(NCCOC)cc(-c3ccccc3)n2)CC1 | 7.00 | – | – | – | – | – | – | – | – | – | –
